Columns and labels:
[1] = molecular target: T1, A disintegrin and metalloproteinase with thrombospondin motifs 4 (Homo sapiens, UniProt O75173); assay: Inhibitory concentration against aggrecanase
T1 sequence (O75173 whole entry): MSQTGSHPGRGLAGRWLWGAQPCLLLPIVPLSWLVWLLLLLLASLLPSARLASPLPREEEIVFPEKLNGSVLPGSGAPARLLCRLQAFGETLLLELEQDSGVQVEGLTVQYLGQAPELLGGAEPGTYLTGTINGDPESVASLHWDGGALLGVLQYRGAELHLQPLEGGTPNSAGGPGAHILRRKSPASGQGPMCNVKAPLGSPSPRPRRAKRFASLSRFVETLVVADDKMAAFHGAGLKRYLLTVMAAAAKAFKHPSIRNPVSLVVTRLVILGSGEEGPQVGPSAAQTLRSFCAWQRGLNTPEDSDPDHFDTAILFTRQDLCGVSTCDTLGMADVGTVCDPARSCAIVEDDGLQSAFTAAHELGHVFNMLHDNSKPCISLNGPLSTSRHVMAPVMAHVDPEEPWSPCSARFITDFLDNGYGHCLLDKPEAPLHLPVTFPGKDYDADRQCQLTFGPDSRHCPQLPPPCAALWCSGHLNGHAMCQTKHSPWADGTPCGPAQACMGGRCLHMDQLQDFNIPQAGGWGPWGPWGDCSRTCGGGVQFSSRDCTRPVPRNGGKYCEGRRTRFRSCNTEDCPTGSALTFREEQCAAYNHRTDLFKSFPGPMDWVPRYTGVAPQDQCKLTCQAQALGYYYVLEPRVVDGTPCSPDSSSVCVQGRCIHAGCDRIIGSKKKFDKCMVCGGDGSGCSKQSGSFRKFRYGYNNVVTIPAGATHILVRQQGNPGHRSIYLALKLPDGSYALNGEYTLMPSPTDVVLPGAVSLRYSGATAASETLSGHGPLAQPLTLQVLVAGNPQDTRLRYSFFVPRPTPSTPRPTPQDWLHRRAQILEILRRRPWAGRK
How it was run: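 Cell-based assay in porcine chondrocytes. Aggrecan GAG chains labelled by culture with ³⁵S sulfate, then unincorporated label washed out. Aggrecan degradation stimulated with IL-1a (5ng/mL).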

Interstitial collagenase = molecular target: T2, Interstitial collagenase (Homo sapiens, UniProt P03956); assay: Inhibitory concentration against matrix metalloprotease 1
T2 sequence (P03956 whole entry): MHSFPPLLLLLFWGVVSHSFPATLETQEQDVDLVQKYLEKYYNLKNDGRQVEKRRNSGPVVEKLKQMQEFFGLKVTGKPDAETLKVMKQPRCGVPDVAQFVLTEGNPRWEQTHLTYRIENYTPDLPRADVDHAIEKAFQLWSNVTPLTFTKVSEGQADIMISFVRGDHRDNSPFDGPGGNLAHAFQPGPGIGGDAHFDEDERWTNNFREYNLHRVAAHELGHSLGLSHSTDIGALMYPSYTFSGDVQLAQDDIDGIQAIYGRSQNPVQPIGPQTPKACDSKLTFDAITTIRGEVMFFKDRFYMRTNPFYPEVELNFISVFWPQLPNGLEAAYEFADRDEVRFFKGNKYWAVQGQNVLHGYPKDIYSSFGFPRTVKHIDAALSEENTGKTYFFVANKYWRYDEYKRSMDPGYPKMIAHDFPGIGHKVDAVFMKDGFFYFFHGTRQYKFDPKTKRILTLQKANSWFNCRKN

Collagenase 3 = Collagenase 3 (Homo sapiens, UniProt P45452); assay: Inhibitory concentration against matrix metalloprotease 13
[2] = Inhibition of TNF alpha converting enzyme (TACE, ADAM17)
Stromelysin-1 = Stromelysin-1 (Homo sapiens, UniProt P08254); assay: Inhibition of matrix metalloprotease 3
[3] = molecular target: Matrix metalloproteinase-9 (Homo sapiens, UniProt P14780); assay: Inhibition of matrix metalloprotease 9
[4] = molecular target: Macrophage metalloelastase (Homo sapiens, UniProt P39900); assay: Inhibition of matrix metalloprotease 12
[5] = molecular target: Matrix metalloproteinase-14 (Homo sapiens, UniProt P50281); assay: Inhibition of matrix metalloprotease 14
[6] = Half life in rat; format: ADME, organism-based; conditions: in vivo
How it was run: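 Rat PK after IV bolus of 5mg/kg in glycerol formal. Blood drawn from the jugular vein at 5, 15, 30 min and 1, 2, 4, 6, 8, 24 h. Plasma diluted with an equal volume of water, extracted with MTBE, drug measured by LC–MS/MS. Parameters from noncompartmental analysis.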

[7] = Oral bioavailability in rat; format: ADME, organism-based; conditions: in vivo
How it was run: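 Oral dose given to rat as a suspension in 0.5% aqueous methylcellulose.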

Matrix metalloproteinase-9, sequence (P14780 whole entry): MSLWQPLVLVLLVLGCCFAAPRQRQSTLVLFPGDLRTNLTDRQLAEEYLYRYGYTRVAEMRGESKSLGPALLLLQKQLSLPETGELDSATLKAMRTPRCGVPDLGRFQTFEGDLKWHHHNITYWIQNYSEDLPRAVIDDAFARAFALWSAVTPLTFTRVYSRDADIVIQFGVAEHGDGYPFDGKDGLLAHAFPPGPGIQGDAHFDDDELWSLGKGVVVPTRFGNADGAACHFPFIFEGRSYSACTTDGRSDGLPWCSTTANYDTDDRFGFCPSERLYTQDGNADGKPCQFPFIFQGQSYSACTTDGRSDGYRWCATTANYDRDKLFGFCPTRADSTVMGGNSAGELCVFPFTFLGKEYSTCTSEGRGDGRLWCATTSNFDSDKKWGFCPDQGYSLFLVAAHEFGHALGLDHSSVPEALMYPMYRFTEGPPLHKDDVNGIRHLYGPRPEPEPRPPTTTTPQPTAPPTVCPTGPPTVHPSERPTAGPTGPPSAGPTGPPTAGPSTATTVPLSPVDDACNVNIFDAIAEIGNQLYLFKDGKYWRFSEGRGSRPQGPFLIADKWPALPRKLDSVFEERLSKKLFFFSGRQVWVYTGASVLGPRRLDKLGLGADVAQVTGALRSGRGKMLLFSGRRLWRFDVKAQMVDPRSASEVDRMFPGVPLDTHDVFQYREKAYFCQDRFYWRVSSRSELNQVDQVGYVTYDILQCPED
Stromelysin-1, sequence (P08254 whole entry): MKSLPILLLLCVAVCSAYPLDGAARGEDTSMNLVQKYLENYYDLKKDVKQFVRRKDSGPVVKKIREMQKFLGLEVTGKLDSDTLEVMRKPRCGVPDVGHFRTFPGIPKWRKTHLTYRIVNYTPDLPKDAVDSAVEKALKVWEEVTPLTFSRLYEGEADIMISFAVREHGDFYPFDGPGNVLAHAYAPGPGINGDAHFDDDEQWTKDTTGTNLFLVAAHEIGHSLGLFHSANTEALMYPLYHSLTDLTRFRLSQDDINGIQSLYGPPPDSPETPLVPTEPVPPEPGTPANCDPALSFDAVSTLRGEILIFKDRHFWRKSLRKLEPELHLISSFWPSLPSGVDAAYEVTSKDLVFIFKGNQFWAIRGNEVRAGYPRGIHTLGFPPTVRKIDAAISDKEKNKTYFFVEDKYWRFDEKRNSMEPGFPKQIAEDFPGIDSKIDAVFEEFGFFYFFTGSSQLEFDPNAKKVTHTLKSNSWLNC
Macrophage metalloelastase, sequence (P39900 whole entry): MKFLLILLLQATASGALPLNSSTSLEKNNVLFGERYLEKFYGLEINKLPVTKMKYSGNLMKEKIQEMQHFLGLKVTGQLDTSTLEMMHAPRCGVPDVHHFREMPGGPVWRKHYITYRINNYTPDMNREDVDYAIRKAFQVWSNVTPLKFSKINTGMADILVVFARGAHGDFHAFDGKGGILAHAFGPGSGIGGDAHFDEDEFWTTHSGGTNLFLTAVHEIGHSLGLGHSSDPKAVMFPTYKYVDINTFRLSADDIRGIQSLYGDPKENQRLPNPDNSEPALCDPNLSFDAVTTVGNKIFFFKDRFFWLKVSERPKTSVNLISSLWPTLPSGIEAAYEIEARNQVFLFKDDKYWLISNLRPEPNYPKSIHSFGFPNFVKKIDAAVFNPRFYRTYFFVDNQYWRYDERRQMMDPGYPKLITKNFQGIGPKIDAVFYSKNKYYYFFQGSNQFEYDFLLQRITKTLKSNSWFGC

Row | Structure (SMILES) | IC50 [1] [nM] | IC50 (Interstitial collagenase) [nM] | IC50 (Collagenase 3) [nM] | also measured
1 | Cc1ccc(C)c(COc2ccc(S(=O)(=O)[C@@H]3CCOC[C@]3(O)C(=O)NO)cc2)c1 | 26 | > 30000 | 300 | –
2 | Cc1ccc(Oc2ccc(S(=O)(=O)[C@@H]3CCOC[C@]3(O)C(=O)NO)cc2)cc1 | > 1000 | 120 | 1 | –
3 | Cc1ccc(-c2ccc(S(=O)(=O)[C@@H]3CCOC[C@]3(O)C(=O)NO)cc2)cc1 | > 1000 | < 30 | 0.39 | –
4 | Cc1cccc(-c2ccc(S(=O)(=O)[C@@H]3CCOC[C@]3(O)C(=O)NO)cc2)c1 | > 1000 | < 30 | 0.43 | –
5 | O=C(NO)[C@@]1(O)COCC[C@H]1S(=O)(=O)c1ccc(OCc2cc(Cl)ccc2Cl)cc1 | 87 | 27000 | 13 | –
6 | Cc1ccc(COc2ccc(S(=O)(=O)[C@@H]3CCOC[C@]3(O)C(=O)NO)cc2)cc1 | > 1000 | 5400 | 1.3 | –
7 | Cc1cccc(COc2ccc(S(=O)(=O)[C@@H]3CCOC[C@]3(O)C(=O)NO)cc2)c1 | > 1000 | 22000 | 5 | –
8 | Cc1cccc(Oc2ccc(S(=O)(=O)[C@@H]3CCOC[C@]3(O)C(=O)NO)cc2)c1 | > 1000 | 270 | 1.1 | –
9 | O=C(NO)[C@@]1(O)COCC[C@H]1S(=O)(=O)c1ccc(OCc2c(Cl)cccc2Cl)cc1 | > 1000 | > 30000 | > 300 | –
10 | O=C(NO)[C@@]1(O)COCC[C@H]1S(=O)(=O)c1ccc(OCc2ccccc2C(F)(F)F)cc1 | 220 | > 30000 | 28 | –
11 | Cc1ccc(COc2ccc(S(=O)(=O)[C@@H]3CCOC[C@]3(O)C(=O)NO)cc2)c(C)c1 | 370 | 19000 | 17 | –
12 | Cc1ccccc1-c1ccc(S(=O)(=O)[C@@H]2CCOC[C@]2(O)C(=O)NO)cc1 | > 1000 | 10000 | 140 | –
13 | Cc1ccccc1Oc1ccc(S(=O)(=O)[C@@H]2CCOC[C@]2(O)C(=O)NO)cc1 | > 1000 | 4700 | 9.8 | –
14 | CO[C@]1(C(=O)NO)COCC[C@H]1S(=O)(=O)c1ccc(OCc2ccccc2Cl)cc1 | 100 | – | 38 | –
15 | CO[C@]1(C(=O)NO)COCC[C@H]1S(=O)(=O)c1ccc(OCc2ccc(Cl)cc2Cl)cc1 | 100 | – | 46 | –
16 | O=C(NO)[C@@]1(O)COCC[C@H]1S(=O)(=O)c1ccc(OCc2ccc(Cl)cc2)cc1 | 330 | 1400 | 0.88 | –
17 | O=C(NO)[C@H]1C[C@@H](O)CCN1S(=O)(=O)c1ccc(OCc2ccccc2Cl)cc1 | – | – | 12 | IC50 [2]: 36 nM
18 | Cc1cccc(C)c1COc1ccc(S(=O)(=O)[C@@H]2CCOC[C@]2(O)C(=O)NO)cc1 | > 1000 | > 30000 | > 300 | –
19 | O=C(NO)[C@@]1(O)COCC[C@H]1S(=O)(=O)c1ccc(OCc2cccc(Cl)c2Cl)cc1 | 140 | 13000 | 15 | –
20 | O=C(NO)[C@@]1(O)COCC[C@H]1S(=O)(=O)c1ccc(OCc2cccc(Cl)c2)cc1 | > 1000 | 7900 | 2.4 | –
21 | O=C(NO)[C@@]1(O)COCC[C@H]1S(=O)(=O)c1ccc(OCc2ccccc2Cl)cc1 | 40 | 2800 | 2.7 | –
22 | Cc1ccccc1COc1ccc(S(=O)(=O)[C@@H]2CCOC[C@]2(O)C(=O)NO)cc1 | 55 | 12000 | 21 | –
23 | O=C(NO)[C@@]1(O)COCC[C@H]1S(=O)(=O)c1ccc(OCc2ccc(Cl)cc2Cl)cc1 | 8.1 | 920 | 0.95 | IC50 (Stromelysin-1): 55 nM; IC50 [3]: 5.3 nM; IC50 [4]: 0.95 nM; IC50 [5]: 150 nM; half-life [6]: 5 h; bioavailability [7]: 7%

Source: ChEMBL document CHEMBL1137101, “3-Hydroxy-4-arylsulfonyltetrahydropyranyl-3-hydroxamic acids are novel inhibitors of MMP-13 and aggrecanase” (Bioorg Med Chem Lett, 2004)
